Screening results as filed in PubChem.
The list is not random: actives were taken first. Their share in the collection is about 3.7%.
KCNQ1 inh – inhibitors of human KCNQ1 potassium channel; B-score at 10 µM; CHO-K1 KCNQ1, FluxOR thallium flux fluorescence; hits give high values; actives 1.3% (n = 310,000);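 active = compounds whose thallium flux B-score, printed positive for inhibition, exceeds three library SD while starting fluorescence stays within three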;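 note: channel opened by potassium depolarization with thallium stimulus after 20 min compound exposure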
KCNK3 inh – human KCNK3 channel inhibition, primary screen. CHO-KCNK3 thallium flux, FluxOR fluorescence; hits give low values. B-score at 10 µM. actives 0.84% (n = 340,000);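 active = B-score under library mean minus 4 SD, starting fluorescence ratio at most library mean plus 5 SD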;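 note: more negative B-score means stronger inhibition of thallium flux through KCNK3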
Target sequence (O14649 whole entry, looked up): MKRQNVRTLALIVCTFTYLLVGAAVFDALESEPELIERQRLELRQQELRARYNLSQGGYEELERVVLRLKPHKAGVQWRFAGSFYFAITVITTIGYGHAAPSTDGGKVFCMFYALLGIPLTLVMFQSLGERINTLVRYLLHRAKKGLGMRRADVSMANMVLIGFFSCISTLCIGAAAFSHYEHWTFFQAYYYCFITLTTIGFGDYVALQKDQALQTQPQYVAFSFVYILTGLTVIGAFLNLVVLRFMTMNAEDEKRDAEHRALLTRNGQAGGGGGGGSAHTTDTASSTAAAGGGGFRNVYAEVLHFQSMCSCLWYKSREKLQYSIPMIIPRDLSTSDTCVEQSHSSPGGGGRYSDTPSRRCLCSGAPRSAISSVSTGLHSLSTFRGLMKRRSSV
hERG protect – compounds protecting human hERG from proarrhythmic drug block | actives 0.51% (n = 310,000) | CHO-hERG, FluxOR thallium flux, dofetilide IC70 present | activation (rescue from dofetilide block), less the hit threshold, % at 10 µM;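 active = activation above the mean of controls blocked by dofetilide plus 5 SD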;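 note: thallium influx through hERG after potassium depolarization seen as dye fluorescence rise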
Kir21 block – inhibitors of mouse Kir2.1 inward-rectifier potassium channel; P35561; HEK293-Kir2.1, FluxOR thallium flux fluorescence; hits give low values; B-score at 10 µM; actives 0.85% (n = 310,000); AID 1672;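 active = fluorescence ratio B-score at or below minus 3 SD of library scores, with starting-brightness B-score within 2 SD, cut at about -4.2 in these data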;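 note: channel flux triggered by added potassium and thallium sulfate stimulus; B-score of peak minus minimum fluorescence over baseline after thallium stimulus; more negative B-score means stronger Kir2.1 block with less thallium influx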
KCNK9 inh – inhibitors of human KCNK9 two-pore domain potassium channel; Q9NPC2; HEK293 KCNK9, FluxOR thallium flux fluorescence; hits give low values; B-score at 10 µM; actives 1.2% (n = 310,000); AID 488922;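 active = ratio B-score over 3 SD below the library mean, with starting fluorescence within 5 SD of its mean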;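 note: negative B-score means less thallium flux so channel inhibition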
KCNQ1 pot – potentiates or activates the human KCNQ1 potassium channel; P51787; actives 0.35% (n = 310,000); AID 2648; B-score at 10 µM; CHO-K1 KCNQ1, thallium flux FluxOR fluorescence; hits give high values;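 active = fluorescence ratio B-score, a plate-corrected score, at least three library SD, with initial intensity B-score within 5 SD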
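assay system = CHO-K1 cells stably expressing KCNQ1 | medium = assay buffer, equal DMSO in all wells | timing = 37 °C overnight plating, 90-min dark dye load, 20-min compound pretreatment | measured by = kinetic FluxOR thallium fluorescence, 10-s 1-Hz baseline, 110-s post-stimulus read | measure = fluorescence change relative to baseline, converted to B score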
* marks the source's active call; other numbers are inactive results.

For CC(=O)Nc1nc2c(F)cccc2s1 the results were KCNQ1 inh inactive, KCNK3 inh inactive, hERG protect 2.7, Kir21 block 0.33, KCNK9 inh inactive and KCNQ1 pot 18*.
Screening O=C(C=Cc1ccccc1)CC(c1ccccc1)N1CCOCC1 (configuration not stated) returned KCNK3 inh inactive.
`CCN(CC)C(=O)COc1ccc(C=O)cc1OC` gave KCNQ1 inh inactive, KCNK3 inh inactive, hERG protect -10.0, Kir21 block -0.41, KCNK9 inh inactive and KCNQ1 pot inactive.
`CCCCCCCCN1[C@@H](CC(=O)OCC)c2ccc(C(F)(F)F)cc2S1(=O)=O` gave KCNQ1 inh 6*, KCNK3 inh inactive, hERG protect -2.5, Kir21 block -0.21, KCNK9 inh inactive and KCNQ1 pot inactive.
`CN(C)CCCN(C(=O)c1ccc(S(=O)(=O)N2CCCCCC2)cc1)c1nc2ccc(F)cc2s1` gave KCNQ1 inh inactive, KCNK3 inh inactive, hERG protect -20.0, Kir21 block -4.95*, KCNK9 inh inactive and KCNQ1 pot inactive.
For CC(c1ccccc1)N1C(=O)c2ccc(C(=O)Nc3ccccc3C(=O)O)cc2C1=O (configuration not stated) the results were KCNQ1 inh inactive, KCNK3 inh inactive, hERG protect -17.6, Kir21 block 0.06, KCNK9 inh inactive and KCNQ1 pot inactive.
N#Cc1c(NC(=O)CSc2ccccn2)oc(-c2ccccc2)c1-c1ccccc1 was read as KCNQ1 inh 7*, KCNK3 inh inactive, hERG protect -11.4, Kir21 block 0.25, KCNK9 inh inactive and KCNQ1 pot inactive.
Cc1ccc(NC(=O)COc2ccccc2C(=O)NCCN(C)C)cc1 was read as KCNQ1 inh inactive, hERG protect 6.9*, Kir21 block 0.95, KCNK9 inh inactive and KCNQ1 pot inactive.
`CC(=O)N1CCN(S(=O)(=O)c2cccc(C(=O)NNC(=O)Cn3nc(C)cc3C)c2)CC1` gave KCNK3 inh inactive.
For CN(C)CCCN(C(=O)c1ccc2c(c1)CCCC2)c1nc2ccc(Cl)cc2s1 the results were KCNQ1 inh inactive, KCNK3 inh inactive, hERG protect -22.1, Kir21 block -4.28*, KCNK9 inh inactive and KCNQ1 pot inactive.
c1ccc(-c2cn(-c3ccccc3)c3[n+]2CCCS3)cc1 was read as KCNQ1 inh inactive, KCNK3 inh inactive, hERG protect -14.2, Kir21 block 0.97, KCNK9 inh inactive and KCNQ1 pot inactive.
For O=C1CSC(c2ccncc2)N1Cc1ccco1 (configuration not stated) the results were KCNQ1 inh inactive, KCNK3 inh inactive, hERG protect -6.1, Kir21 block -0.98, KCNK9 inh inactive and KCNQ1 pot inactive.
`Cc1ccc(-c2nc(NC(=O)CSc3cc(C)c4ccccc4n3)ns2)cc1` gave KCNQ1 inh inactive, KCNK3 inh inactive, hERG protect -5.8, Kir21 block -0.52, KCNK9 inh inactive and KCNQ1 pot inactive.
Screening CC(C)CC(=O)OC1C(N2CCOCC2)c2c(ccc(/C=C/C(=O)N3CCOCC3)c2O)OC1(C)C (configuration not stated) returned KCNQ1 inh inactive, KCNK3 inh inactive, hERG protect -6.8, Kir21 block 2.8, KCNK9 inh inactive and KCNQ1 pot inactive.
For O=C(Cn1cnc([N+](=O)[O-])c1)Nc1cc(Oc2ccc(Cl)cc2Cl)cc([N+](=O)[O-])c1 the results were KCNQ1 inh 8*, KCNK3 inh inactive, hERG protect -7.9, Kir21 block 0.32, KCNK9 inh inactive and KCNQ1 pot inactive.
For CC(=O)NCCC(Cc1ccccc1)c1ccco1 (configuration not stated) the results were KCNQ1 inh inactive, KCNK3 inh inactive, hERG protect -0.9, Kir21 block -0.19, KCNK9 inh inactive and KCNQ1 pot inactive.
`CCOC(=O)c1cc2c(=O)n3ccccc3nc2n(Cc2ccco2)c1=NC(=O)c1cccc(OC)c1` gave KCNQ1 inh 7*, KCNK3 inh inactive, hERG protect -21.3, Kir21 block -0.78, KCNK9 inh inactive and KCNQ1 pot inactive.
For CCCc1nc2oc3c(NCCN(C)C)ncnc3c2c2c1CCCC2 the results were KCNQ1 inh inactive, KCNK3 inh inactive, hERG protect -7.1, Kir21 block -0.53, KCNK9 inh inactive and KCNQ1 pot 8*.
`C=CCNCCOc1ccc(C(C)(C)c2ccccc2)cc1` gave KCNQ1 inh inactive, KCNK3 inh inactive, hERG protect -8.4, Kir21 block -12.3*, KCNK9 inh inactive and KCNQ1 pot inactive.
O=C(/C=C/c1cccc(Br)c1)NC1CCN(Cc2ccccc2)CC1 was read as KCNQ1 inh inactive, KCNK3 inh inactive, hERG protect -9.0, Kir21 block -5.77*, KCNK9 inh inactive and KCNQ1 pot inactive.
Screening Cc1ccccc1C(=O)Nc1nc(=S)ss1 returned KCNQ1 inh inactive, KCNK3 inh inactive, hERG protect 20.5*, Kir21 block -0.05, KCNK9 inh inactive and KCNQ1 pot 9*.
Screening CCOc1ccccc1CNS(=O)(=O)c1ccc2[nH]c(=O)sc2c1 returned KCNQ1 inh inactive, KCNK3 inh inactive, hERG protect -7.2, Kir21 block -5.18*, KCNK9 inh inactive and KCNQ1 pot inactive.
Screening O=C(CSc1nc(-c2ccc(Cl)cc2)cs1)Nc1cccc([N+](=O)[O-])c1 returned KCNQ1 inh 6*, KCNK3 inh inactive, hERG protect -16.8, Kir21 block -0.2, KCNK9 inh inactive and KCNQ1 pot inactive.
Screening Cc1ccc(NC(=O)c2ccccc2OCC(=O)Nc2ccccc2F)cc1S(=O)(=O)N(C)C returned KCNK3 inh -9.61*.
`Cn1c(-c2ccc3c(c2)OCO3)cnc1NCc1ccc(Cl)cc1` gave KCNQ1 inh 11*, KCNK3 inh inactive, hERG protect -15.9, Kir21 block -11.3*, KCNK9 inh inactive and KCNQ1 pot inactive.
For C/C(=N\NC(=O)c1cc2ccccc2cc1O)c1ccccn1 the results were KCNQ1 inh inactive, KCNK3 inh inactive, hERG protect -2.3, Kir21 block 0.07, KCNK9 inh inactive and KCNQ1 pot 7*.
`Cc1oc(S(=O)(=O)N2CCCCC2)cc1NC(=O)Nc1ccc(F)cc1` gave KCNQ1 inh inactive, KCNK3 inh inactive, hERG protect -4.4, Kir21 block -0.49, KCNK9 inh inactive and KCNQ1 pot inactive.
CCOC(=O)C(=CNc1cc(C)ccn1)C(=O)OCC was read as KCNQ1 inh inactive, KCNK3 inh inactive, hERG protect 5.1*, Kir21 block 0.9, KCNK9 inh inactive and KCNQ1 pot inactive.
For O=C(Cn1cnc([N+](=O)[O-])c1)NCCc1ccccc1 the results were KCNQ1 inh inactive, KCNK3 inh inactive, hERG protect -4.5, Kir21 block -0.02, KCNK9 inh inactive and KCNQ1 pot inactive.
`COc1ccc(C(=O)Nn2c(SCC(=O)c3ccc(Cl)cc3)nc3ccccc3c2=O)cc1` gave KCNQ1 inh inactive, KCNK3 inh inactive, hERG protect -12.7, Kir21 block -0.65, KCNK9 inh -7.05* and KCNQ1 pot inactive.
